Runt-SMMHC FRET: inhibitors of RUNX1 Runt–CBFb-SMMHC binding, primary screen, biochemical, FRET, Cerulean-Runt, Venus-CBFb-SMMHC, uHTS. Runt-related transcription factor 1 (Homo sapiens) + Core-binding factor subunit beta …. Cerulean-Runt/Venus-CBFb-SMMHC FRET ratio 530/480, 1 h. inhibition, % at 20 µM. 0.74% of 220,000 active. AID 1434, 2008;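 active means mean inhibition across duplicate retests at 20 µM reaching about 50%, limit read from the data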;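 further: inhibitors lower the FRET ratio by blocking Runt binding to CBFb-SMMHC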
Target sequence (Q01196 whole entry, looked up): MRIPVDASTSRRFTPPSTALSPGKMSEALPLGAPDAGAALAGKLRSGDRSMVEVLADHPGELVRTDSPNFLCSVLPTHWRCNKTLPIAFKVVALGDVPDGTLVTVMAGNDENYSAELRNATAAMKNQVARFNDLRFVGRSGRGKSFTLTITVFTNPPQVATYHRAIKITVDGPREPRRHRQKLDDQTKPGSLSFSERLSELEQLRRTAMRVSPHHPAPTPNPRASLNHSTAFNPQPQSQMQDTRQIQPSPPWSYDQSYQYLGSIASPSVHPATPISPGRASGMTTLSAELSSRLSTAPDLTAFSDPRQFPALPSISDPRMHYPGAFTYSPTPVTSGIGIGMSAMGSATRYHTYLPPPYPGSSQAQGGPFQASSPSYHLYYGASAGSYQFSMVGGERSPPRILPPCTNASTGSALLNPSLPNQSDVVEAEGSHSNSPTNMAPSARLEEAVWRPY
Target sequence (Q13951 whole entry, looked up): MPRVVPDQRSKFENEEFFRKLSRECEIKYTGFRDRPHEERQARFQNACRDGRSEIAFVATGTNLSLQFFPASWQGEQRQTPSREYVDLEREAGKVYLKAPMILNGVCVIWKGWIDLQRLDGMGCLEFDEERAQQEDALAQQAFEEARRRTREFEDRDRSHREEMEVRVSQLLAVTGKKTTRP
CaV13 FRET inh: Disruptors of the CACNA1D IQ motif to Ca2+-dependent inactivation inhibitor domain association, primary screening, Förster resonance energy transfer in intact living …; 0.098% of 340,000 active; HEK cells, CFP/YFP FRET ICDI-IQ, plate reader, 10 min; percent FRET-ratio fall versus neutral wells; inhibition, % at 12.3 µM;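 active means mean replicate inhibition of at least 30% and at least 1% of replicates passing that level; inconclusive means only one of the two criteria is met; inactive means neither criterion is met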
Runt-CBFb FRET: inhibitors of RUNX1 Runt–CBFb binding, primary screen, biochemical, FRET, Cerulean-Runt, Venus-CBFb, uHTS; Runt-related transcription factor 1 (Homo sapiens) + Core-binding factor subunit beta …; Cerulean-Runt/Venus-CBFb FRET ratio 530/480, 1 h; inhibition, % at 20 µM; 0.46% of 220,000 active; AID 1496, 2009;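 active means inhibition over about 50% at 20 µM in the single-dose screen, limit read from the data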
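test system = Cerulean-tagged RUNX1 Runt domain (FRET donor) fusion protein | reagent = Venus-CBFb binding partner, 100 nM | incubation = protein complex preformed 1 h, compound exposure 1 h, room temperature, dark | detection = FRET fluorescence | read-out basis = loss of energy transfer signal | controls = 5 µM unlabeled CBFb as full-inhibition high control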
RanGTP-Imp inh: inhibitors of RanGTP-importin-beta interaction, primary screen, biochemical, FRET, CFP-Ran, YFP-importin-beta, homogeneous | 1.1% of 300,000 active | Ran GTPase (GTP-bound) - importin-beta complex | inhibition, % (test concentration not listed) | cell-free CFP-Ran/YFP-importin-beta FRET ratio;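 active means more than half of the replicate wells show a fall in the fluorescence ratio signal beyond about 16%, limit read from the data, passing the limit was not always enough; inconclusive means exactly half of the replicate wells pass the set limit; inactive means fewer than half of replicates pass the limit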
A number is an active result; i = inactive; ? = inconclusive; nt = not tested or not shown; + = active, no number. In the library only some 1.2% were active in any assay of this set; here they are far more common.

SMILES	Runt-SMMHC FRET	CaV13 FRET inh	Runt-CBFb FRET	RanGTP-Imp inh
CNc1oc(/C=C/c2ccccc2)nc1C#N	84.2	i	i	i
CCN1CCN(Cc2c(O)ccc3c(C)cc(=O)oc23)CC1	nt	i	nt	i
CCOC(=O)/C(C#N)=C(C)/C=C1\Sc2ccccc2N1CC	i	i	i	19.4
CCCn1nc(NC(=O)c2cccs2)c2cc3cc(C)ccc3nc21	80.3	i	i	72.1
O=c1c2ccccc2c2ccccc2c(=O)n1Cc1ccco1	i	nt	i	i
O=C(O)c1ccc(Oc2c(C(F)(F)F)oc3cc(O)ccc3c2=O)cc1	i	i	i	24
COc1cc(/C=C2\SC(c3ccccc3)=NC2=O)cc(Cl)c1O	68.9	i	i	i
Cn1c2ccccc2c(=O)c2ccc(Cl)cc21	nt	i	nt	nt
Cc1c(O)ccc2c(CN3CCOCC3)cc(=O)oc12	nt	i	nt	53
CCOc1c(Cl)cc(C(=O)Nc2ccccc2C(=O)O)cc1Cl	i	i	i	i
O=C(O)C1CCCCC1C(=O)Nc1cc(Cl)ccc1Cl (centres undefined)	i	i	i	i
CCCn1nc(NC(=O)COC)c2cc3cccc(C)c3nc21	nt	i	nt	38
CN1CCc2c(sc3c2C(=O)NC(c2ccc4c(c2)OCO4)N3)C1 (centres undefined)	151.9	i	125.1	41.0
Cc1cccc2cc3c(NC(=O)c4ccccn4)nn(C)c3nc12	i	nt	57	35
COC(=O)/C(C#N)=C/c1c(Oc2cc(C)cc(C)c2)nc2c(C)cccn2c1=O	i	i	i	i
CCOC(=O)CC1=C(C(=O)OCC)C(c2ccc(OC)c(OC)c2)C(C#N)=C(N)O1 (centres undefined)	i	i	i	i
COc1cc(C(=O)NCCCNc2nc3c(C)cc(C)cc3cc2C#N)cc(OC)c1OC	i	58.6	i	i
COc1ccc(C2C=C(c3ccccc3)Nc3ncnn32)cc1 (centres undefined)	63	nt	i	i
N#Cc1c(NC(=O)CSc2ncc(-c3ccccc3)n2CC2CCCO2)sc2c1CCCC2 (centres undefined)	72.9	i	i	i
Cc1cc(C(=O)CCC(=O)N(C)CC(=O)Nc2ccc(OC(F)(F)F)cc2)c(C)s1	nt	i	nt	nt
CC1=CCC(C(=O)O)C(C(=O)NC2CCCCC2)C1 (centres undefined)	nt	i	nt	i
CCOC(=O)c1cc2c(=O)n3ccccc3nc2n(CCCOC)c1=NC(C)=O	i	i	56.0	nt
Cn1ccnc1CC(O)(c1ccccc1)c1ccccc1	nt	i	nt	i
CCOC(=O)c1c(NC(C)=O)sc2c1CCN(Cc1ccccc1)C2	nt	i	nt	86.7
Cc1cccc(OCCCC(=O)N2CCCc3ccccc32)c1C	i	i	i	i
SMILES	Runt-SMMHC FRET	CaV13 FRET inh	Runt-CBFb FRET	RanGTP-Imp inh
CCC(=O)Nc1cc(C(C)(C)C)ccc1C(C)=O	i	i	i	i
Cc1onc(-c2c(F)cccc2Cl)c1C(=O)Nc1sc2c(c1C(N)=O)CCC2	i	i	i	60.6
CC(=O)N1c2ccccc2[C@@H](C)[C@@H]1C	nt	i	nt	nt
COc1ccc(C2C(C#N)=C(N)Oc3cc(O)ccc32)cc1OC (centres undefined)	i	nt	i	55.7
COc1ccc(NC(=O)C2c3ccccc3OCC(=O)N2CC(F)(F)F)cc1 (centres undefined)	nt	i	nt	nt
O=c1oc2ccccc2cc1-c1nc2c(s1)CCCC2	i	i	52	83
Cc1ccc(C2NC(=O)c3c(sc4c3CCN(C)C4)N2)s1 (centres undefined)	135.9	nt	i	114.2
CC(C)C(NC(=O)c1ccccc1F)C(=O)OCC(=O)c1ccc(F)cc1 (centres undefined)	i	i	i	i
N#CC1=C(N)Oc2cc(O)ccc2C1c1ccccc1 (centres undefined)	64.6	i	i	52.7
Cc1ccccc1C(=O)Nc1ccc(C(=O)O)cc1NC(=O)c1ccccc1C	nt	i	nt	i
Cn1c2ccccc2c(=O)c2ccc(C#Cc3ccc(N)cc3)cc21	nt	i	nt	85.5
CC(NC(=O)COC(=O)CCc1nc2ccccc2c(=O)[nH]1)c1ccccc1 (centres undefined)	i	i	i	i
C[C@H]1CN([C@@H](C)CO)C(=O)CCCn2cc(nn2)CO[C@@H]1CN(C)C(=O)c1ccc2ccn(C)c2c1	nt	i	nt	nt
CCOC(=O)c1c(NC(=O)CSc2ncccn2)sc2c1CCN(Cc1ccccc1)C2	150.8	36.0	106.2	135.4

Assay outcomes: PubChem BioAssay, several laboratories
